One series deals with Chikungunya virus. Description: Antiviral activity against chikungunya virus Indian ocean strain 899 infected in Vero cells assessed as virus-induced cytopathic effect after 6 to 7 days. The class given is functional, cell-based. Particulars: Indian ocean strain 899, Vero.
Series [1] is described as follows: Selectivity index, CC50 for african green monkey Vero cells to EC50 for chikungunya virus Indian ocean strain 899. The series is classed as toxicity, cell-based. Particulars: read-out: Ratio CC50/EC50.
Series [2] has as its system Human immunodeficiency virus 1. In words: Antiviral activity against HIV1 3B infected in MT4 cells assessed as cell viability after 5 days by MTT assay. The series is classed as functional, organism-based. Particulars: Human immunodeficiency virus 1, 3B, MT4, 120 h. An outline of the steps: (§1)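 MT-4 cells ([…] cells/mL suspension) infected with HIV-1 IIIB or HIV-2 ROD at 100−300 CCID50, with mock-infected wells run in parallel. Serial 5-fold compound dilutions in triplicate wells. Viability by MTT after 5 days, absorbance at 540 and 690 nm, median OD of three wells. Median ± median absolute deviation from ≥3 independent assays.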

Series [3] is described as follows: Selectivity index, CC50 for african green monkey Vero cells to EC50 for HIV1 3B. The class given is toxicity, cell-based. The settings on record: read-out: Ratio CC50/EC50. An outline of the steps: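 SI = CC50 in Vero cells ÷ EC50 against HIV-1 IIIB or HIV-2 ROD. CC50 is the 50% antimetabolic concentration from MTS dose−response in Vero. EC50 is from the MT-4/MTT 5-day antiviral assay.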

Series [4] deals with Human immunodeficiency virus 2. In words: Antiviral activity against HIV2 ROD infected in MT4 cells assessed as cell viability after 5 days by MTT assay. The series is classed as functional, organism-based. Particulars: Human immunodeficiency virus 2, ISOLATE ROD, MT4, 120 h. An outline of the steps: as §1

This passage reports EC50 and selectivity ratio results from ChEMBL document CHEMBL3585274, “Antiviral Activity of Diterpene Esters on Chikungunya Virus and HIV Replication” (J Nat Prod, 2015).

Some results are limits rather than exact numbers.

On to `COc1cc(CC(=O)OCC2=C[C@H]3[C@@H]4C(C)(C)[C@]4(OC(C)=O)[C@H](OC(=O)Cc4ccccc4)[C@@H](C)[C@]3(O)[C@@H]3C=C(C)C(=O)[C@@]3(O)C2)ccc1O`, for which the values for the EC50 (with Chikungunya virus; in series [2]; in series [4]) were 1.7 µM, 0.75 µM and 0.08 µM, respectively. For the same compound, the selectivity ratio in series [1] amounted to 14.2; in series [3], 23.

As for `CC(=O)O[C@@H]1[C@@H](C)[C@@]2(O)[C@@H](C=C(CO)C[C@]3(O)C(=O)C(C)=C[C@@H]23)[C@@H]2C(C)(C)[C@]12OC(C)=O`, the EC50 in the series with Chikungunya virus was found to be 9.4 µM; in series [2], 4.8 µM; in series [4], 1 µM. The selectivity ratio in series [1] was 4.2; in series [3] it was greater than 59.

In the case of `CCCCCCCCCC(=O)O[C@@H]1[C@@H](C)[C@@]2(O)[C@@H](C=C(CO)C[C@@]3(O)C(=O)C(C)=C[C@@H]23)[C@@H]2C(C)(C)[C@]12OC(=O)CCCCCCCCC`, the EC50 with Chikungunya virus is 1.5 µM; in series [2], greater than 16 µM; in series [4], greater than 16 µM. In series [1], the selectivity ratio was found to be 2.2.

With `CC(=O)O[C@@]12[C@H](O)[C@@H](C)[C@@]3(O)[C@@H](C=C(CO)C[C@]4(O)C(=O)C(C)=C[C@@H]34)[C@@H]1C2(C)C`, the EC50 with Chikungunya virus was greater than 174 µM; in series [2], greater than 217 µM; in series [4], 101 µM. Further, the selectivity ratio in series [3] is 1.

Turning to `CC1=C[C@]23C(=O)[C@@H](C=C(COC(=O)c4ccccc4)[C@@H](O)[C@]2(O)[C@H]1OC(=O)c1ccccc1)[C@H]1[C@@H](C[C@H]3C)C1(C)C`, the EC50 was determined as 1.2 µM with Chikungunya virus, 0.027 µM in series [2] and 0.009 µM in series [4]. Also, the selectivity ratio in series [1] was 6.4; in series [3], 3400.

In the case of `CCCCCCCCCCCCCC(=O)O[C@@H]1[C@@H](C)[C@@]2(O)[C@@H](C=C(CO)C[C@@]3(O)C(=O)C(C)=C[C@@H]23)[C@@H]2C(C)(C)[C@]12OC(C)=O`, the selectivity ratio in series [1] was found to be 1.9. In addition, the EC50 is greater than 18 µM in series [2] and greater than 17 µM in series [4].

Turning to `CCCC(=O)O[C@@H]1[C@@H](C)[C@@]2(O)[C@@H](C=C(CO)C[C@]3(O)C(=O)C(C)=C[C@@H]23)[C@@H]2C(C)(C)[C@]12OC(=O)CCC`, the EC50 is 1.8 µM in the series on Chikungunya virus, 0.079 µM in series [2] and 0.014 µM in series [4]. Moreover, the selectivity ratio in series [1] was 2.1; in series [3] it was 3160.

Consider `CC(=O)O[C@@H]1[C@@H](C)[C@@]2(O)[C@@H](C=C(CO)C[C@]3(O)C(=O)C(C)=C[C@@H]23)[C@@H]2C(C)(C)[C@]12O`, for which the values for the EC50 (with Chikungunya virus; in series [2]; in series [4]) were greater than 245 µM, greater than 307 µM and greater than 307 µM, respectively. Besides, the results for the selectivity ratio in series [1] and in series [3] were 0.8 and greater than 1, respectively.

As to `CCCCCCCCCC(=O)O[C@@H]1[C@@H](C)[C@@]2(O)[C@@H](C=C(CO)C[C@]3(O)C(=O)C(C)=C[C@@H]23)[C@@H]2C(C)(C)[C@]12O`, the EC50 came to 4.9 µM in the series on Chikungunya virus, 4.9 µM in series [2] and 2 µM in series [4]. For the same compound, the selectivity ratio in series [1] was found to be 1.5; in series [3], 4.

Turning to `CCCC(=O)O[C@@]12[C@H](O)[C@@H](C)[C@@]3(O)[C@@H](C=C(CO)C[C@]4(O)C(=O)C(C)=C[C@@H]34)[C@@H]1C2(C)C`, the EC50 in the series on Chikungunya virus was 20 µM; in series [2] it was 122 µM; in series [4] it was 25 µM. The selectivity ratio in series [1] is 12.3; in series [3] it was greater than 3.

For the compound `CCCCCCCCCC(=O)O[C@@]12[C@H](O)[C@@H](C)[C@@]3(O)[C@@H](C=C(CO)C[C@]4(O)C(=O)C(C)=C[C@@H]34)[C@@H]1C2(C)C`, the EC50 in the series with Chikungunya virus is 2.2 µM; in series [2], 0.9 µM; in series [4], 0.15 µM. The selectivity ratio was 9.7 in series [1] and 130 in series [3].

Regarding `CCCCCCCCCCCCCC(=O)O[C@@]12[C@H](O)[C@@H](C)[C@@]3(O)[C@@H](C=C(CO)C[C@]4(O)C(=O)C(C)=C[C@@H]34)[C@@H]1C2(C)C`, the EC50 in the series on Chikungunya virus is 0.99 µM; in series [2], 0.24 µM; in series [4], 0.078 µM. For the same compound, the selectivity ratio in series [1] is 9; in series [3] it was 107.

In the case of `CCCCCC(=O)O[C@@H]1[C@@H](C)[C@@]2(O)[C@@H](C=C(CO)C[C@]3(O)C(=O)C(C)=C[C@@H]23)[C@@H]2C(C)(C)[C@]12OC(=O)CCCCC`, the EC50 in the series on Chikungunya virus is 3.2 µM; in series [2], 0.007 µM; in series [4], 0.0012 µM. Moreover, the figures for the selectivity ratio in series [1] and in series [3] were 1.8 and 2890, respectively.

Regarding `CCCCCCCCCC(=O)O[C@@H]1[C@@H](C)[C@@]2(O)[C@@H](C=C(CO)C[C@]3(O)C(=O)C(C)=C[C@@H]23)[C@@H]2C(C)(C)[C@]12OC(=O)CCCCCCCCC`, the EC50 in the series with Chikungunya virus was 0.006 µM; in series [2], 0.0012 µM; in series [4] it was 0.0002 µM. The values for the selectivity ratio in series [1] and in series [3] were 686 and 754, respectively.

For `C/C=C(\C)C(=O)O[C@@H]1[C@@H](C)[C@@]2(O)[C@@H](C=C(CO)C[C@]3(O)C(=O)C(C)=C[C@@H]23)[C@@H]2C(C)(C)[C@]12OC(=O)CCCCCCCCC`, the EC50 in the series with Chikungunya virus amounted to 1.1 µM; in series [2], 0.0015 µM; in series [4] it was 0.0002 µM. Besides, the selectivity ratio in series [1] came to 3.3; in series [3], 600.

Consider `CNc1ccccc1C(=O)O[C@@H]1[C@@H](C)[C@@]2(O)[C@@H](C=C(CO)C[C@]3(O)C(=O)C(C)=C[C@@H]23)[C@@H]2C(C)(C)[C@]12OC(C)=O`, for which the 50% effective concentration (EC50) came to 15 µM with Chikungunya virus, 0.009 µM in series [2] and 3 µM in series [4]. The selectivity ratio came to 1.1 in series [1] and 749 in series [3].

Turning to `CC(=O)OCC1=C[C@H]2[C@@H]3C(C)(C)[C@]3(OC(C)=O)[C@H](O)[C@@H](C)[C@]2(O)[C@@H]2C=C(C)C(=O)[C@@]2(O)C1`, the values for the EC50 (with Chikungunya virus; in series [2]; in series [4]) were 24.6 µM, greater than 279 µM and 243 µM, respectively. Moreover, the selectivity ratio in series [1] turned out to be 1.7; in series [3] it was 1.

Regarding `CCCCCCCCC(=O)O[C@@H]1[C@@H](C)[C@@]2(O)[C@@H](C=C(COC(=O)Cc3ccc(O)c(OC)c3)C[C@]3(O)C(=O)C(C)=C[C@@H]23)[C@@H]2C(C)(C)[C@]12OC(=O)CCCCCCCC`, the EC50 with Chikungunya virus is 0.6 µM; in series [2], 0.036 µM; in series [4] it was 0.004 µM. Besides, the values for the selectivity ratio in series [1] and in series [3] were 3.7 and 483, respectively.

As for `CC(=O)OCC1=C[C@H]2[C@@H]3C(C)(C)[C@]3(OC(C)=O)[C@H](OC(C)=O)[C@@H](C)[C@]2(O)[C@@H]2C=C(C)C(=O)[C@@]2(O)C1`, the EC50 with Chikungunya virus is 32.6 µM; in series [2] it was 27.4 µM; in series [4], 6.6 µM. In addition, the selectivity ratio is 2.2 in series [1] and greater than 9 in series [3].

In the case of `CCCC(=O)O[C@@H]1[C@@H](C)[C@@]2(O)[C@@H](C=C(C=O)C[C@]3(O)C(=O)C(C)=C[C@@H]23)[C@@H]2C(C)(C)[C@]12OC(=O)CCC`, the EC50 with Chikungunya virus is 13.1 µM; in series [2] it was greater than 20 µM; in series [4] it was greater than 35 µM. Moreover, the selectivity ratio in series [1] came to 2.7.

As to `CCCCCCCCCCCCCC(=O)O[C@@H]1[C@@H](C)[C@@]2(O)[C@@H](C=C(C=O)C[C@]3(O)C(=O)C(C)=C[C@@H]23)[C@@H]2C(C)(C)[C@]12OC(C)=O`, the concentration for a half-maximal effect (EC50) with Chikungunya virus was 0.7 µM; in series [2], 3.3 µM; in series [4], 1.2 µM. Besides, the values for the selectivity ratio in series [1] and in series [3] were 5.9 and 5, respectively.

Regarding `C/C=C(/C)C(=O)O[C@H]1C(C)=C[C@]23C(=O)[C@@H](C=C(CO)[C@@H](O)[C@]12O)[C@H]1[C@@H](C[C@H]3C)C1(C)C` [INGENOL MEBUTATE], the figures for the EC50 (with Chikungunya virus; in series [2]; in series [4]) were 22.9 µM, 0.017 µM and 0.009 µM, respectively. Besides, the results for the selectivity ratio in series [1] and in series [3] were 2.3 and 7850, respectively.

Regarding `CC1=C[C@]23C(=O)[C@@H](C=C(CO)[C@@H](O)[C@]2(O)[C@H]1O)[C@H]1[C@@H](C[C@H]3C)C1(C)C` [INGENOL], the EC50 with Chikungunya virus was found to be 30.1 µM; in series [2], 209 µM; in series [4] it was 131 µM. The values for the selectivity ratio in series [1] and in series [3] were 4.8 and greater than 2, respectively.

As to `CCCCCCCCCCCCCC(=O)O[C@@H]1[C@@H](C)[C@@]2(O)[C@@H](C=C(CO)C[C@]3(O)C(=O)C(C)=C[C@@H]23)[C@@H]2C(C)(C)[C@]12OC(C)=O` [PHORBOL MYRISTATE ACETATE], the figures for the selectivity ratio in series [1] and in series [3] were 1960 and 220, respectively. Further, the EC50 in series [2] was 0.0009 µM; in series [4], 0.0007 µM.

`CC1=C[C@H]2[C@@]3(O)[C@H](C)[C@@H](O)[C@]4(O)[C@H]([C@@H]3C=C(CO)C[C@]2(O)C1=O)C4(C)C` [PHORBOL]: the EC50 (in the series on Chikungunya virus; in series [2]; in series [4]) was greater than 343 µM in each case. The selectivity ratio in series [1] and in series [3] was greater than 1 throughout.
